Test results reported in ChEMBL document CHEMBL5653631, “A Potent and Selective ULK1 Inhibitor Suppresses Autophagy and Sensitizes Cancer Cells to Nutrient Stress” (iScience, 2018).
One block for each compound: values may come before it.

How the values were obtained:
[1] = target: Serine/threonine-protein kinase pim-3 (Homo sapiens) (UniProt Q86V86); assay: Inhibition of human recombinant PIM3 at 500 nM related to control ULK1
[2] = target: T1, Cytoplasmic tyrosine-protein kinase BMX (Homo sapiens) (UniProt P51813); assay: Inhibition of human recombinant BMX at 500 nM in presence of ATP by radiometric assay relative to control
T1 sequence (whole entry): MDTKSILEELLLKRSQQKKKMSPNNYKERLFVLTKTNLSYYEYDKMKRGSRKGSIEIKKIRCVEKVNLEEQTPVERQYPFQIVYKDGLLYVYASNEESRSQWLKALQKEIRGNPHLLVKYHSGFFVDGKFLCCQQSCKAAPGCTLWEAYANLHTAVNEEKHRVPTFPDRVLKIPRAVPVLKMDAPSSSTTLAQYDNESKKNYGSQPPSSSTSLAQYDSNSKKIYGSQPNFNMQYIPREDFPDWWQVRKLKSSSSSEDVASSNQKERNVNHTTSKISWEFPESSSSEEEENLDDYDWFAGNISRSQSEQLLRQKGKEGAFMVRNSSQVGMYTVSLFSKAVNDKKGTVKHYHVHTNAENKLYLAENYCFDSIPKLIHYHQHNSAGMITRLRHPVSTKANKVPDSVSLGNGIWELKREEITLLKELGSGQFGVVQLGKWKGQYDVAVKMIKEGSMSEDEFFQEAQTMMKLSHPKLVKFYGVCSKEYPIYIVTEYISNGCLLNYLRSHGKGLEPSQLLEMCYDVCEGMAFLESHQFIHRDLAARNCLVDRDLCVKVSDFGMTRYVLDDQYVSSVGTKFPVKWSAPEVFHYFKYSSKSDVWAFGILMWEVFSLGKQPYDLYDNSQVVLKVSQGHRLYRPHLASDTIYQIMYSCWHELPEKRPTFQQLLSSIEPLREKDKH
Summary of the method: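 Part of a radiometric in vitro activity panel of 327 recombinant human kinases. Each kinase was tested in duplicate at one inhibitor concentration. Activity remaining was expressed as a percentage of the vehicle control, and percent inhibition was taken as 100 minus that value.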

[3] = target: T2, Ephrin type-B receptor 4 (Homo sapiens) (UniProt P54760); assay: Inhibition of human recombinant EphB4 at 500 nM related to control ULK1
T2 sequence (whole entry): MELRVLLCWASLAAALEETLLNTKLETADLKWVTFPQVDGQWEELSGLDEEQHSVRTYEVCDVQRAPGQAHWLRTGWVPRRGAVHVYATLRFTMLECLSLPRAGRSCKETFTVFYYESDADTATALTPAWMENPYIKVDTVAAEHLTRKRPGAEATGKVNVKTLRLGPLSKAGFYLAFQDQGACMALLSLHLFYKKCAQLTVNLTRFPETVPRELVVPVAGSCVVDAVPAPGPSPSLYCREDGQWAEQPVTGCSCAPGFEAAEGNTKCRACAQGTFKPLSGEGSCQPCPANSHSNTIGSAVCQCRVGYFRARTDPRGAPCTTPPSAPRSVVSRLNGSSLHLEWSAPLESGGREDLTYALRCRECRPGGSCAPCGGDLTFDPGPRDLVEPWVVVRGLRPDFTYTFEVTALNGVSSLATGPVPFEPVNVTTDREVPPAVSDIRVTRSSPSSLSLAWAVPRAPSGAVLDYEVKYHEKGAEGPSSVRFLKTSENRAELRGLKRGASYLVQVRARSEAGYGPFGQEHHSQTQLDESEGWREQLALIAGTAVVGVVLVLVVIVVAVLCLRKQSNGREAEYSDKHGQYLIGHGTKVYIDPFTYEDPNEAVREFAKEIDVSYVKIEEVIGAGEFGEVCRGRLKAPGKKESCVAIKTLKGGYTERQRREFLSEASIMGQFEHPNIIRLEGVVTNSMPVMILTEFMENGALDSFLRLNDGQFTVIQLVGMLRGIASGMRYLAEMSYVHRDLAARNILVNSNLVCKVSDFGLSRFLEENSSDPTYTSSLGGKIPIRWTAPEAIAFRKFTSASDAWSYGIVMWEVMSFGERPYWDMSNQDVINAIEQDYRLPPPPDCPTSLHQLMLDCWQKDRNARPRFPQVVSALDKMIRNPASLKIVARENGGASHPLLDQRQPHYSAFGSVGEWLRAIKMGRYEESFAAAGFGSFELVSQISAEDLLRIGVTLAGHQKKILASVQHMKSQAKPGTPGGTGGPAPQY

[4] = target: Serine/threonine-protein kinase MARK1 (Homo sapiens) (UniProt Q9P0L2); assay: Inhibition of human recombinant MARK1 at 500 nM related to control ULK1
Serine/threonine-protein kinase MARK1 (Homo sapiens), sequence (Q9P0L2 whole entry, looked up): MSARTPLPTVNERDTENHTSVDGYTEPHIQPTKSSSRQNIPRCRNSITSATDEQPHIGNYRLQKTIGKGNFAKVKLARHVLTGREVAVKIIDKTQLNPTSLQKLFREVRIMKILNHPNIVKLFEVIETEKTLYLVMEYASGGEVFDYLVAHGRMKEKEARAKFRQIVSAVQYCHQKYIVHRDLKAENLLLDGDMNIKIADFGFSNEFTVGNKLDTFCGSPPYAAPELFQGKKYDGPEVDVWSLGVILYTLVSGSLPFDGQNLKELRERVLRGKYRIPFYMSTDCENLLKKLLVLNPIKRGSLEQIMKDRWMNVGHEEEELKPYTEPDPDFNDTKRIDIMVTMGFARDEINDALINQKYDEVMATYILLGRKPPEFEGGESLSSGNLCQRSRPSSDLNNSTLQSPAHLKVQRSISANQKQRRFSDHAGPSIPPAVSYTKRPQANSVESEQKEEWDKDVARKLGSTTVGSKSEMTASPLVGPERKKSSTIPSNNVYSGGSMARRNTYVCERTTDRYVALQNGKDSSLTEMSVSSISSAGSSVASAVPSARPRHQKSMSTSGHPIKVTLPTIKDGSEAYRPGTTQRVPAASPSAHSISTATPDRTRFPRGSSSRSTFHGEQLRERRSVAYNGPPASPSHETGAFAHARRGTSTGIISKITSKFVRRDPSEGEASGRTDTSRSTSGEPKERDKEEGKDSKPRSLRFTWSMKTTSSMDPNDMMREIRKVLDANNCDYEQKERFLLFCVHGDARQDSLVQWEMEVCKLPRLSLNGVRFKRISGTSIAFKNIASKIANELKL

[5] = target: Serine/threonine-protein kinase 32B (Homo sapiens) (UniProt Q9NY57); assay: Inhibition of human recombinant YANK2 at 500 nM in presence of ATP by radiometric assay relative to control
Serine/threonine-protein kinase 32B (Homo sapiens), sequence (Q9NY57 whole entry): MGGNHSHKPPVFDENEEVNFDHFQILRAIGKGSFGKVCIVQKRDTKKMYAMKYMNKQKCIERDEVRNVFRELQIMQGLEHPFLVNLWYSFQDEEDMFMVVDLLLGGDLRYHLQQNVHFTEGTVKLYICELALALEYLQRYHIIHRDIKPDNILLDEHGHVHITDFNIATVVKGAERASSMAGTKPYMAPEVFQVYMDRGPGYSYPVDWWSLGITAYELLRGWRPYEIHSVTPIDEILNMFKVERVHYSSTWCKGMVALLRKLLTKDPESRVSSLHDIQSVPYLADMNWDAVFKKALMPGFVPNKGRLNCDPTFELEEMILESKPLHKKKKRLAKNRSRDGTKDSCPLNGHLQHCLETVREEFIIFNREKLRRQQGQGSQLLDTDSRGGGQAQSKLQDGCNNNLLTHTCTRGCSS

[6] = target: Cyclin-dependent kinase 3 (Homo sapiens) (UniProt Q00526); assay: Inhibition of human recombinant CDK3 at 500 nM related to control ULK1
Cyclin-dependent kinase 3 (Homo sapiens), sequence (Q00526 whole entry, looked up): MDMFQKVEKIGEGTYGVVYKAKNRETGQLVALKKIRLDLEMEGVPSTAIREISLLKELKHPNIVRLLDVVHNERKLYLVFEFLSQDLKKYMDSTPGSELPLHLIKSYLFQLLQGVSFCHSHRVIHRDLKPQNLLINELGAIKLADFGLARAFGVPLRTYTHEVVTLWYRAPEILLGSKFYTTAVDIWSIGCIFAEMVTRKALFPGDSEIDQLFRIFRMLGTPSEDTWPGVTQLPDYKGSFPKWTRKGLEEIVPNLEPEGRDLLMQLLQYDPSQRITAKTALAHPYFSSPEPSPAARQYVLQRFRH

[7] = target: NT-3 growth factor receptor (Homo sapiens) (UniProt Q16288); assay: Inhibition of human recombinant TRKC at 15 nM in presence of ATP by radiometric assay relative to control
NT-3 growth factor receptor (Homo sapiens), sequence (Q16288 32-839 limits assumed): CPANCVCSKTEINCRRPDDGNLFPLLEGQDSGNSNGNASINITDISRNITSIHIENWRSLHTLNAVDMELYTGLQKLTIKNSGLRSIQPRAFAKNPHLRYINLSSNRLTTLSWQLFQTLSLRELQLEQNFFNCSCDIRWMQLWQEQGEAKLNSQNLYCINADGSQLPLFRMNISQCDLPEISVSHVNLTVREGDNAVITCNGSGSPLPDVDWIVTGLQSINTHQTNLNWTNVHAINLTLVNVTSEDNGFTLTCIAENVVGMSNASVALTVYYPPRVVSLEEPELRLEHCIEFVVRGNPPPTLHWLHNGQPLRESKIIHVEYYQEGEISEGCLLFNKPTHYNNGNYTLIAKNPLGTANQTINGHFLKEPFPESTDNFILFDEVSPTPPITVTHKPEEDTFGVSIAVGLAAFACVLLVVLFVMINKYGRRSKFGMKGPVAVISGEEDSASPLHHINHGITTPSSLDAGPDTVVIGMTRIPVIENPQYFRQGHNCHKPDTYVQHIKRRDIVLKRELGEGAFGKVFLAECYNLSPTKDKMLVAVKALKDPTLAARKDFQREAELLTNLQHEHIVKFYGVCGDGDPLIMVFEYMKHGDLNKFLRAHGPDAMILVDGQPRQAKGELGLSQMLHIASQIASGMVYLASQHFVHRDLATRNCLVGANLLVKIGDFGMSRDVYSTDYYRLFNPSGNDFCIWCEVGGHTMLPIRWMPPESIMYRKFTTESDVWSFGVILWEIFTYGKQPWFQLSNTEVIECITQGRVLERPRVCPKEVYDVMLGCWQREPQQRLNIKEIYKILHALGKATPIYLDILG

[8] = target: Serine/threonine-protein kinase SIK3 (Homo sapiens) (UniProt Q9Y2K2); assay: Inhibition of human recombinant QSK at 15 nM in presence of ATP by radiometric assay relative to control
[9] = target: Death-associated protein kinase 3 (Homo sapiens) (UniProt O43293); assay: Inhibition of human recombinant DAPK3 at 15 nM in presence of ATP by radiometric assay relative to control
[10] = target: RAC-beta serine/threonine-protein kinase (Homo sapiens) (UniProt P31751); assay: Inhibition of human recombinant AKT2 at 15 nM related to control ULK1
[11] = target: Serine/threonine-protein kinase MARK1 (Homo sapiens) (UniProt Q9P0L2); assay: Inhibition of human recombinant MARK1 at 40 nM in presence of ATP by radiometric assay relative to control
[12] = target: Mitogen-activated protein kinase 11 (Homo sapiens) (UniProt Q15759); assay: Inhibition of human recombinant p38beta at 40 nM in presence of ATP by radiometric assay relative to control
Mitogen-activated protein kinase 11 (Homo sapiens), sequence (Q15759 whole entry, canonical isoform): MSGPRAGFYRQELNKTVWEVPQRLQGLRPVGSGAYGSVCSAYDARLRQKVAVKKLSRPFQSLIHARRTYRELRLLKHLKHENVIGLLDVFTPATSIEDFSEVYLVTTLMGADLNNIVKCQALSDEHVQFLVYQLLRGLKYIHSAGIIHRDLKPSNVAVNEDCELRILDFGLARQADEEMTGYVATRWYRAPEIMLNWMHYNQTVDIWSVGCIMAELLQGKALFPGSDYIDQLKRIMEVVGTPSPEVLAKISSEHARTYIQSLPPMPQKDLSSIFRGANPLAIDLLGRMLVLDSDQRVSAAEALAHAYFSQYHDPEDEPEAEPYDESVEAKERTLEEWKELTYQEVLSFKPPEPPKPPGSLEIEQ

[13] = target: Casein kinase I isoform gamma-2 (Homo sapiens) (UniProt P78368); assay: Inhibition of human recombinant CK1g2 at 40 nM in presence of ATP by radiometric assay relative to control
Casein kinase I isoform gamma-2 (Homo sapiens), sequence (P78368 whole entry, looked up, canonical isoform): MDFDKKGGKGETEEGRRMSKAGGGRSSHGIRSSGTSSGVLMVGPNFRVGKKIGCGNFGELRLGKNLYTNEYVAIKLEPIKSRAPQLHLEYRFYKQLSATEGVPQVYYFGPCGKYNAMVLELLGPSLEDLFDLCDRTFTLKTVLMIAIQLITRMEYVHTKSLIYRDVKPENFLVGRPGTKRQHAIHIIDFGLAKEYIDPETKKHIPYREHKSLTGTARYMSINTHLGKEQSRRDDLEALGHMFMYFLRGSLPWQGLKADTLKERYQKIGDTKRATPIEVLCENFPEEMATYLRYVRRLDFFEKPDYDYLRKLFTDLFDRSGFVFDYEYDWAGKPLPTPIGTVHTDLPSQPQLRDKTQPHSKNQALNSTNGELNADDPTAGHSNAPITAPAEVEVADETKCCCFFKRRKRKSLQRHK

[14] = target: Serine/threonine-protein kinase 38-like (Homo sapiens) (UniProt Q9Y2H1); assay: Inhibition of human recombinant NDR2 at 40 nM in presence of ATP by radiometric assay relative to control
Serine/threonine-protein kinase 38-like (Homo sapiens), sequence (Q9Y2H1 2-464 limits assumed): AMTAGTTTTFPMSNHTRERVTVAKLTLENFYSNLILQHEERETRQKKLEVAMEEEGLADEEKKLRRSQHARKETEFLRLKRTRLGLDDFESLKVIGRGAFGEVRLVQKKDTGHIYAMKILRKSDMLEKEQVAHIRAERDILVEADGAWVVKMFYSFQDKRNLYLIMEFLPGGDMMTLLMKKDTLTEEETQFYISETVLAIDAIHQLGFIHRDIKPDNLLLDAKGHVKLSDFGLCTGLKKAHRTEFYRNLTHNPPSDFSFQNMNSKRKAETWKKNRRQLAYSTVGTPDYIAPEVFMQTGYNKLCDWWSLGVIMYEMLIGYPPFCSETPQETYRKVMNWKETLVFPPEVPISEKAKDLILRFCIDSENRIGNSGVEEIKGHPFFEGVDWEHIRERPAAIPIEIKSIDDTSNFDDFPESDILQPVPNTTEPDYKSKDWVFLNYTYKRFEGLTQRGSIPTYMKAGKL

[15] = target: Tau-tubulin kinase 2 (Homo sapiens) (UniProt Q6IQ55); assay: Inhibition of human recombinant TTBK2 at 40 nM related to control ULK1
Tau-tubulin kinase 2 (Homo sapiens), sequence (Q6IQ55 whole entry): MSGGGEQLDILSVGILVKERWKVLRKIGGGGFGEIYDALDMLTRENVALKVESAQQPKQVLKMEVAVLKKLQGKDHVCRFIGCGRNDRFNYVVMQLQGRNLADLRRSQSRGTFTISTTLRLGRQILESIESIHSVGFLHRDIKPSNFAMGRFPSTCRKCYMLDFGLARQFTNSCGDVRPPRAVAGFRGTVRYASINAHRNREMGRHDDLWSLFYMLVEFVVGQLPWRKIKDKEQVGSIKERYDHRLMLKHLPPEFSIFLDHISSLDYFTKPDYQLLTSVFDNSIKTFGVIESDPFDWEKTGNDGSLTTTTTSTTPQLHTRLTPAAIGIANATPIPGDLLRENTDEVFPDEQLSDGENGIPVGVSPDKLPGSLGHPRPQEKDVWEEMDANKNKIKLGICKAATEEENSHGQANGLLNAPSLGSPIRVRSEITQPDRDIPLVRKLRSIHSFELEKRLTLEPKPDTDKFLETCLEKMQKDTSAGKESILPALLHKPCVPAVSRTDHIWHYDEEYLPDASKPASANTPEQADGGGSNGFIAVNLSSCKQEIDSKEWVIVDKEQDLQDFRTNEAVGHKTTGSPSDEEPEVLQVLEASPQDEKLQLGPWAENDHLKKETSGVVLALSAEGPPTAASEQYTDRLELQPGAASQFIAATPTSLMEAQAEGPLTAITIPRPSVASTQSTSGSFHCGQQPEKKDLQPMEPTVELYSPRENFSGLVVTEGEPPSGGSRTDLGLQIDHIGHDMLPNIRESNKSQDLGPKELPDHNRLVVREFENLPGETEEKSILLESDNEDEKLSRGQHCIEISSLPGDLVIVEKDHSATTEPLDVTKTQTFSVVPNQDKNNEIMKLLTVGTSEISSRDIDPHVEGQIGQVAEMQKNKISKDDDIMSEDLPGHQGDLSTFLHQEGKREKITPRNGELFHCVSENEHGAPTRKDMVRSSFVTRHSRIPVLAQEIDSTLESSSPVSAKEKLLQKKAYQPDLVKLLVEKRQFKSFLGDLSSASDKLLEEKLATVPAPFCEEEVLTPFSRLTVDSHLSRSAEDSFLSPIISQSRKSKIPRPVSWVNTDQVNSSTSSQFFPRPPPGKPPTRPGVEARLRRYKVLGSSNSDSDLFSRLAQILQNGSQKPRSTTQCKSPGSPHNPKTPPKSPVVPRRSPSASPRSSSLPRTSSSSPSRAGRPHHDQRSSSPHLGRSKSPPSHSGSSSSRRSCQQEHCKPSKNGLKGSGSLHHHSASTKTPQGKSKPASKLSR

[16] = target: Tau-tubulin kinase 2 (Homo sapiens) (UniProt Q6IQ55); assay: Inhibition of human recombinant TTBK2 at 40 nM in presence of ATP by radiometric assay relative to control

fold change (FC) [1]: 0
inhibition [2]: 16%
fold change (FC) [3]: 0
fold change (FC) [4]: 0.73
inhibition [5]: 2%
fold change (FC) [6]: 0.01
SMILES: CNC(=O)c1ccccc1Oc1nc(Nc2cc(OC)c(OC)c(OC)c2)ncc1Br

inhibition [7]: 0%
inhibition [8]: 86%
fold change (FC) [10]: 0
SMILES: CC(C)[C@H](NC(=O)c1cc(-c2cnn3cc(-c4ccc(OCCN5CCCCC5)cc4)cnc23)cs1)C(F)(F)F
inhibition [9]: 0%

inhibition [11]: 29%
inhibition [12]: 10%
inhibition [13]: 5%
inhibition [14]: 0%
fold change (FC) [15]: 0
inhibition [16]: 0%
SMILES: O=C(N[C@@H](C1CC1)C(F)(F)F)c1cc(-c2cnn3cc(-c4ccc(F)cc4)cnc23)cs1
